“And” between values parts separate entries of the source, which are not always exact repeats. Equal entries are not always repeated.
Target: urease (Canavalia ensiformis, UniProt P07374)
Assay: Urease inhibition assay
Type: biochemical
Conditions: IC50 (µM) ± SEM, in-vitro urease inhibition
Method in brief: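 Test compound and enzyme preincubated in pH 6.8 phosphate buffer for 10 min at 37 °C. Phenol and alkali reagents then added. Absorbance read at 625 nm. Percent inhibition calculated as (control absorbance − sample absorbance)/control absorbance × 100. Run in triplicate, with a standard urease inhibitor as positive control. Values given ± SEM.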

Sequence of urease (P07374 whole entry, looked up): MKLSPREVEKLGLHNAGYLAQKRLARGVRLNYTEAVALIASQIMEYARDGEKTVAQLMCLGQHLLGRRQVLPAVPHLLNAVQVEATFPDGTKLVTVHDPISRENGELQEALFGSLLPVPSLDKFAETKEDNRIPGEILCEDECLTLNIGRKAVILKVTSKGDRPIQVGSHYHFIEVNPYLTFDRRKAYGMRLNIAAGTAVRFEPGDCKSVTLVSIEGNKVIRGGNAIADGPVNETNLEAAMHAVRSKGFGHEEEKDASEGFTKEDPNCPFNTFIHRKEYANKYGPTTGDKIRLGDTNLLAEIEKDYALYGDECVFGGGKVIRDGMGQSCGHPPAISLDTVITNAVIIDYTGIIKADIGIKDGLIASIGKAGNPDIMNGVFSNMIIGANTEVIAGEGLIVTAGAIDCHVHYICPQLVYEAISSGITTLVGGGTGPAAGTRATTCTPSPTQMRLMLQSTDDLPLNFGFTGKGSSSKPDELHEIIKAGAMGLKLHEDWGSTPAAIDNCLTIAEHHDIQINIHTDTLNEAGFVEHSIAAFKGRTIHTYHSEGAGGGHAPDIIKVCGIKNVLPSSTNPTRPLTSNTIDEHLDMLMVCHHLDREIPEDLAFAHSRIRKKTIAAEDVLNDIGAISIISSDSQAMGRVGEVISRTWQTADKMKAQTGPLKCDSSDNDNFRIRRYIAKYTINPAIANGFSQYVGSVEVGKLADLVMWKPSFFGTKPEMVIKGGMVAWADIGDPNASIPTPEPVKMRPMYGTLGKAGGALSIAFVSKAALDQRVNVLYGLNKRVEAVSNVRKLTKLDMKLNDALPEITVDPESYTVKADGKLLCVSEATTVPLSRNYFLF

| IC50 | Compound |
| --- | --- |
| 48.3 µM and 47.9 µM | Oc1ccc(C=NN=C(Cc2ccccc2)c2ccccc2)cc1 [Compound 9, 1-(1,2-diphenylethylidene)-2-(4-hydroxybenzylidene)hydrazine] |
| 34.3 ± 0.65 µM | O=[N+]([O-])c1ccc(O)c(C=NN=C(Cc2ccccc2)c2ccccc2)c1 [Compound 5, 1-(1,2-diphenylethylidene)-2-(2-hydroxy-5-nitrobenzylidene)hydrazine] |
| 45.9 µM and 48.3 µM | CSc1ccc(C=NN=C(Cc2ccccc2)c2ccccc2)cc1 [Compound 7, 1-(1,2-diphenylethylidene)-2-(4-(methylthio)benzylidene)hydrazine] |
| 47.9 µM and 45.9 µM | Cc1ccc(C=NN=C(Cc2ccccc2)c2ccccc2)cc1 [Compound 8, 1-(1,2-diphenylethylidene)-2-(4-methylbenzylidene)hydrazine] |
| 26.11 ± 0.22 µM | O=[N+]([O-])c1ccc(C=NN=C(Cc2ccccc2)c2ccccc2)cc1 [Compound 4, 1-(1,2-diphenylethylidene)-2-(4-nitrobenzylidene)hydrazine] |
| 28.11 ± 0.22 µM | Clc1ccc(C=NN=C(Cc2ccccc2)c2ccccc2)cc1 [Compound 6, 1-(4-chlorobenzylidene)-2-(1,2-diphenylethylidene)hydrazine] |
| 22.2 ± 0.42 µM | Clc1ccc(C=NN=C(Cc2ccccc2)c2ccccc2)c(Cl)c1 [Compound 3, 1-(2,4-dichlorobenzylidene)-2-(1,2-diphenylethylidene)hydrazine] |

From paper PMC10345485 (Saudi Pharmaceutical Journal : SPJ, 2023)
